Measurements: ChEMBL document CHEMBL1151737, “Development and preclinical studies of broad-spectrum anti-HIV agent (3'R,4'R)-3-cyanomethyl-4-methyl-3',4'-di-O-(S)-camphanoyl-(+)-cis-khellactone (3-cyanomethyl-4-methyl-DCK)” (J Med Chem, 2008)

Tests used:
[1] = tested on: H9; assay: Cytotoxicity against human H9 cells; assay type: cell-based
[2] = tested on: Human immunodeficiency virus 1; assay: Antiviral activity against HIV1 3B infected in human H9 lymphocytes; assay type: functional, organism-based; conditions: Human immunodeficiency virus 1, 3B
[3] = Therapeutic index, ratio of IC50 for human H9 cells to EC50 for HIV1 3B; assay type: cell-based; conditions: read-out: Ratio IC50/EC50
[4] = tested on: MT2; assay: Cytotoxicity against human MT2 cells after 4 days by XTT assay; assay type: cell-based; conditions: mt2, 96 h
Method in brief: (§1)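 Cells (5 × 10⁵/mL) incubated with graded compound at 37 °C for 4 days, then XTT (1 mg/mL) with 0.02 µM PMS added. A450 read after 4 h; CC50 by CalcuSyn. Triplicate.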

[5] = tested on: Human immunodeficiency virus 1; assay: Antiviral activity against HIV1 3B with X4 tropism infected human MT2 cells assessed as inhibition of p24 antigen production after 4 days by ELISA; assay type: functional, organism-based; conditions: Human immunodeficiency virus 1, 3B, MT2, 96 h
Method in brief: (§2)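 MT-2 cells (1 × 10⁴) infected with HIV-1 (100 TCID50) in RPMI 1640 + 10% FBS with graded compound concentrations overnight; supernatant then replaced with compound-free medium. Day 4 post-infection supernatant lysed with 5% Triton X-100; p24 quantified by sandwich ELISA (HIVIG capture, anti-p24 mAb, TMB, A450) against recombinant p24 standard. Triplicate; EC50 from % inhibition of p24.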

[6] = Selectivity index, ratio of CC50 for human MT2 cells to EC50 for HIV1 3B; assay type: toxicity, cell-based; conditions: read-out: Ratio CC50/EC50
[7] = tested on: MT4; assay: Cytotoxicity against human MT4 cells after 4 days by XTT assay; assay type: cell-based; conditions: mt4, 96 h; method in brief: as §1
[8] = tested on: Human immunodeficiency virus 1; assay: Antiviral activity against HIV Lai with X4 tropism infected human MT4 cells assessed as inhibition of p24 antigen production after 4 days by ELISA; assay type: functional, organism-based; conditions: Human immunodeficiency virus 1, M:B_Lai, MT4, 96 h
Method in brief: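 1 × 10⁴ MT-4 cells infected with HIV-1 Lai (100 TCID50) in RPMI 1640/10% FBS with graded compound overnight. Medium then replaced with compound-free medium. Supernatant lysed with Triton X-100 on day 4 and p24 measured by sandwich ELISA (A450) against recombinant p24 standard. Triplicate; EC50 by CalcuSyn.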

[9] = Selectivity index, ratio of CC50 for human MT4 cells to EC50 for HIV1 Lai; assay type: toxicity, cell-based
Method in brief: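 Ratio of XTT CC50 (4-day MT-4 exposure) to p24-ELISA EC50 against HIV-1 Lai in MT-4 cells.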

[10] = tested on: Human immunodeficiency virus 1; assay: Antiviral activity against multidrug-resistant HIV1 with reverse transcriptase 41L, 67N, 210W, 215Y, 184V, 103N mutation infected in human MT2 cells assessed as inhibition of p24 antigen production after 4 days by ELISA; assay type: functional, organism-based; conditions: Human immunodeficiency virus 1, MT2, 96 h; method in brief: as §2
[11] = tested on: Human immunodeficiency virus 1; assay: Antiviral activity against multidrug-resistant HIV1 with reverse transcriptase 41L, 74V, 184V, 210W, 215Y, ins SS, 98G mutation infected in human MT2 cells assessed as inhibition of p24 antigen production after 4 days by ELISA; assay type: functional, organism-based; conditions: Human immunodeficiency virus 1, MT2, 96 h; method in brief: as §2
[12] = tested on: Human immunodeficiency virus 1; assay: Antiviral activity against multidrug-resistant HIV1 with reverse transcriptase clone 7324-1 infected human MT2 cells assessed as inhibition of p24 antigen production after 4 days by ELISA; assay type: functional, organism-based; conditions: Human immunodeficiency virus 1, MT2, 96 h; method in brief: as §2
[13] = tested on: Human immunodeficiency virus 1; assay: Antiviral activity against wild type HIV1 3B in human MT2 cells assessed as inhibition of p24 antigen production after 4 days by ELISA; assay type: functional, organism-based; conditions: Human immunodeficiency virus 1, 3B, MT2, 96 h
[14] = tested on: Human immunodeficiency virus 1; assay: Antiviral activity against HIV1 BAL 93MW959 isolate of subtype C with R5 tropism in human PBMC cells assessed as inhibition of p24 antigen production after 4 days by ELISA; assay type: functional, organism-based; conditions: Human immunodeficiency virus 1, BAL, 96 h
[15] = tested on: Human immunodeficiency virus 1; assay: Antiviral activity against HIV1 92UG001 isolate of subtype D with X4R5 tropism in human PBMC cells assessed as inhibition of p24 antigen production after 4 days by ELISA; assay type: functional, organism-based; conditions: Human immunodeficiency virus 1, PBMC, 96 h
[16] = tested on: Human immunodeficiency virus 1; assay: Antiviral activity against HIV1 93BR020 isolate of subtype F with X4R5 tropism in human PBMC cells assessed as inhibition of p24 antigen production after 4 days by ELISA; assay type: functional, organism-based; conditions: Human immunodeficiency virus 1, PBMC, 96 h
[17] = tested on: Human immunodeficiency virus 1; assay: Antiviral activity against HIV1 BAL RU570 isolate of subtype G with R5 tropism in human PBMC cells assessed as inhibition of p24 antigen production after 4 days by ELISA; assay type: functional, organism-based; conditions: Human immunodeficiency virus 1, BAL, 96 h
[18] = tested on: Human immunodeficiency virus 1; assay: Antiviral activity against HIV1 BAL BCF02 isolate of group O with R5 tropism in human PBMC cells assessed as inhibition of p24 antigen production after 4 days by ELISA; assay type: functional, organism-based; conditions: Human immunodeficiency virus 1, BAL, 96 h
[19] = tested on: PBMC; assay: Cytotoxicity against human PBMC after 4 days by XTT assay; assay type: cell-based; conditions: 96 h
[20] = Clearance in Sprague-Dawley rat at 2 mg/kg, iv; assay type: ADME, organism-based; set-up: dose 2 mg/kg, route intravenous; conditions: in vivo
Method in brief: (§3)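 Male Sprague-Dawley rats (180–200 g), n = 3, given 2 mg/kg i.v. or 20 mg/kg i.g. in 10% PEG400. Blood taken at 0–720 min, plasma stored at −20 °C. Plasma extracted by acetonitrile protein precipitation and analysed by LC-MS/MS against 5–5000 ng/mL standards. Non-compartmental analysis; F = dose-normalized oral AUC(0–t)/i.v. AUC(0–t). Mean ± SD.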

[21] = Volume of distribution in Sprague-Dawley rat at 2 mg/kg, iv; assay type: ADME, organism-based; set-up: dose 2 mg/kg, route intravenous; conditions: in vivo; method in brief: as §3
[22] = tested on: Rattus norvegicus; assay: AUC (0 to t) in Sprague-Dawley rat at 2 mg/kg, iv; assay type: ADME, organism-based, Plasma; set-up: dose 2 mg/kg, route intravenous; conditions: in vivo; method in brief: as §3
[23] = Half life in Sprague-Dawley rat at 2 mg/kg, iv; assay type: ADME, organism-based; set-up: dose 2 mg/kg, route intravenous; conditions: in vivo; method in brief: as §3
[24] = Clearance in Sprague-Dawley rat at 20 mg/kg, intragastric gavage; assay type: ADME, organism-based; set-up: dose 20 mg/kg, route intragastric; conditions: in vivo, po; method in brief: as §3
[25] = tested on: Rattus norvegicus; assay: Volume of distribution in Sprague-Dawley rat at 20 mg/kg, intragastric gavage; assay type: ADME, organism-based; set-up: dose 20 mg/kg, route intragastric; conditions: in vivo, po; method in brief: as §3
[26] = tested on: Rattus norvegicus; assay: AUC (0 to t) in Sprague-Dawley rat at 20 mg/kg, intragastric gavage; assay type: ADME, organism-based, Plasma; set-up: dose 20 mg/kg, route intragastric; conditions: in vivo, po; method in brief: as §3
[27] = tested on: Rattus norvegicus; assay: Half life in Sprague-Dawley rat at 20 mg/kg, intragastric gavage; assay type: ADME, organism-based; set-up: dose 20 mg/kg, route intragastric; conditions: in vivo, po; method in brief: as §3
[28] = tested on: Rattus norvegicus; assay: Bioavailability in Sprague-Dawley rat at 20 mg/kg, intragastric gavage; assay type: ADME, organism-based; conditions: in vivo, po; method in brief: as §3
[29] = Ratio of EC50 for multidrug-resistant HIV1 with reverse transcriptase 41 L, 67N, 210W, 215Y, 184V, 103N mutation to EC50 for wild type HIV1 3B; assay type: functional
Method in brief: (§4)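 Fold change: EC50 against each multi-RT-resistant strain divided by EC50 against wild-type HIV-1 IIIB, both measured by p24 ELISA in MT-2 cells (4-day infection, triplicate).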

[30] = Ratio of EC50 for multidrug-resistant HIV1 with reverse transcriptase 41L, 74V, 184V, 210W, 215Y, ins SS, 98G mutation to EC50 for wild type HIV1 3B; assay type: functional; method in brief: as §4
[31] = Ratio of EC50 for multidrug-resistant HIV1with reverse transcriptase clone 7324-1 to EC50 for wild type HIV1 3B; assay type: functional; method in brief: as §4
[32] = tested on: Human immunodeficiency virus 1; assay: Antiviral activity against HIV1 94UG103 isolate of subtype A with X4R5 tropism in human PBMC cells assessed as inhibition of p24 antigen production after 7 days by ELISA; conditions: Human immunodeficiency virus 1, PBMC, 168 h
[33] = tested on: Human immunodeficiency virus 1; assay: Antiviral activity against HIV1 BAL 92US657 isolate of subtype B with R5 tropism in human PBMC cells assessed as inhibition of p24 antigen production after 7 days by ELISA; conditions: Human immunodeficiency virus 1, BAL, 168 h
[34] = tested on: Human immunodeficiency virus 1; assay: Antiviral activity against HIV1 BAL 93MW959 isolate of subtype C with R5 tropism in human PBMC cells assessed as inhibition of p24 antigen production after 7 days by ELISA; conditions: Human immunodeficiency virus 1, BAL, 168 h

With `Cc1c(CC#N)c(=O)oc2c3c(ccc12)OC(C)(C)[C@H](OC(=O)[C@@]12CC[C@](C)(C(=O)O1)C2(C)C)[C@@H]3OC(=O)[C@@]12CC[C@](C)(C(=O)O1)C2(C)C` the IC50 [1] was > 37 µM, the EC50 [2] was 0.0024 µM and the selectivity ratio [3] was 15400. The CC50 [4] was 40.8 µM, the EC50 [5] was 0.47 µM and the selectivity ratio [6] was 86.1. For the same molecule, the CC50 [7] was > 100 µM, the EC50 [8] was 1.51 µM and the selectivity ratio [9] was > 66. It also gave an EC50 [10] of 1.81 µM, an EC50 [11] of 0.43 µM and an EC50 [12] of 3.93 µM. The EC50 [13] was 0.2 µM, the EC90 [14] was 3.06 µM and the EC50 [15] was 0.98 µM. For the same molecule, the EC90 [15] was 5.23 µM, the EC50 [16] was 2.18 µM and the EC90 [16] was 3.76 µM. It also gave an EC50 [17] of 3.27 µM, an EC90 [17] of 8.93 µM and an EC50 [18] of 9.92 µM. For the same molecule, the EC90 [18] was 18.1 µM, the CC50 [19] was > 150 µM and the clearance [20] was 10 mL/min/kg. It also gave a Vd [21] of 2.34 L/kg, an AUC [22] of 195270.08 µg/L/min and a half-life [23] of 1.62 h. It also gave a CL/F [24] of 58 mL/min/kg, a Vd [25] of 8.19 L/kg and an AUC [26] of 348067.29 µg/L/min. It also gave a t1/2 [27] of 2.78 h, an F [28] of 17.8% and a Ratio EC50 [29] of 8.96. It also gave a Ratio EC50 [30] of 2.13, a Ratio EC50 [31] of 14.4 and an EC50 [32] of 0.84 µM. The EC90 [32] was 1.63 µM, the EC50 [33] was 5.09 µM and the EC90 [33] was 9.22 µM. For the same molecule, the EC50 [34] was 0.87 µM.

In the case of `Cc1ccnc2c1NC(=O)c1cccnc1N2C1CC1` [NEVIRAPINE], the EC50 [10] is reported as > 14.8 µM, the EC50 [11] is reported as > 14.8 µM and the EC50 [12] is reported as > 14.8 µM.

Work on `Cc1c(CO)c(=O)oc2c3c(ccc12)OC(C)(C)[C@H](OC(=O)C12CCC(C)(C(=O)O1)C2(C)C)[C@@H]3OC(=O)C12CCC(C)(C(=O)O1)C2(C)C` (some centres not stated) yielded a selectivity ratio [3] of 6220.

Work on `Cc1cc(=O)oc2c3c(ccc12)OC(C)(C)[C@H](OC(=O)[C@@]12CC[C@](C)(C(=O)O1)C2(C)C)[C@@H]3OC(=O)[C@@]12CC[C@](C)(C(=O)O1)C2(C)C` yielded an IC50 [1] of 23.6 µM, an EC50 [2] of 0.0015 µM and a selectivity ratio [3] of 15700.
